Measurements collected from several papers.
Compare with care: the assays were run in different laboratories.
Target: Myotonin-protein kinase (DMPK, Homo sapiens, UniProt Q09013)
One construct used (Q09013 1-629): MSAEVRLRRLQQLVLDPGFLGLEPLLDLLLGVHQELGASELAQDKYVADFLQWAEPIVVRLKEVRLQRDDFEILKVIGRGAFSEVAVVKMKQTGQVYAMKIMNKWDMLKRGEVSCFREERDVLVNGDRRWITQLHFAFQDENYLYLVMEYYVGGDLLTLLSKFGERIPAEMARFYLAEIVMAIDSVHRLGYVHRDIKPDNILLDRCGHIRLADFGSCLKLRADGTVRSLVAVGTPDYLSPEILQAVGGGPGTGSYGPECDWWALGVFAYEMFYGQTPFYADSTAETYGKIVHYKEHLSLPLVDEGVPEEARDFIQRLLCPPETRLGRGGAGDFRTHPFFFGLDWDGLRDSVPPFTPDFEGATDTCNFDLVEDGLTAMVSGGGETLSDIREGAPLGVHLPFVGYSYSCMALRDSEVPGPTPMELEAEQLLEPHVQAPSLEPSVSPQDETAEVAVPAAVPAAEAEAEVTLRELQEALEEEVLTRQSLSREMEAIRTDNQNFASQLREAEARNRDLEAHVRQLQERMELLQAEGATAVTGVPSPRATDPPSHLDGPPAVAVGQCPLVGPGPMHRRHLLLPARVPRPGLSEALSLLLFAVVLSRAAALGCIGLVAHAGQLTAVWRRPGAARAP

Structure (SMILES)	observed	action	technique	concentration	quantity	value
Cn1cncc1[C@](O)(COc1ccc(C#N)cc1-c1ccc(OC(F)(F)F)cc1)c1ccc(C#N)cc1	cell-free assay	–	competition with immobilised ligand	1 µM	remaining binding	98%
CC(C)(C)c1cc(C=C(C#N)C#N)cc(Br)c1O	enzyme activity	inhibitor	–	0.5 µM	remaining activity	96.9%
Cn1cc(-c2cccc(N3CCc4c(sc5c4CC(C)(C)C5)C3=O)c2CO)cc(Nc2ccncn2)c1=O	enzyme activity	inhibitor	–	1 µM	inhibition	-4%
COc1ncccc1-c1cnn2ccc(N3CCN(C(=O)OC(C)C)CC3)nc12	binding	–	competition with immobilised ligand	1 µM	remaining binding	98%
O=c1[nH]c2ccccc2n1C1CCN(Cc2ccc(-c3[nH]c4cc5ncnc5cc4nc3-c3ccccc3)cc2)CC1	cell-free assay	–	–	0.5 µM	remaining signal	98%
Cn1cc(-c2cc(F)cc(N3CCn4c(cc5c4CCCC5)C3=O)c2CO)cc(Nc2ccc(N3CCN(C4COC4)CC3)cn2)c1=O	enzyme activity	inhibitor	–	0.1 µM	inhibition	-7%
C#Cc1n[nH]c2c(-c3cn([C@@H](C)c4ccccn4)c(=O)[nH]c3=O)cc(F)cc12	enzyme activity	inhibitor	–	0.1 µM	inhibition	3.2%
Nc1ncc(-c2nc(N3CCOCC3)nc(N3CCOCC3)n2)c(C(F)F)n1	binding	–	competition with immobilised ligand	10 µM	remaining binding	76%
C#Cc1n[nH]c2c(-c3cn([C@@H](C)c4ccccc4)c(=O)[nH]c3=O)cc(F)cc12	enzyme activity	inhibitor	–	0.1 µM	inhibition	-4%
Cc1nn(C)cc1-c1nc2c(N3CCN(Cc4ccc(Cl)cc4)CC3)c(Cl)cnc2[nH]1	binding	–	competition with immobilised ligand	1 µM	remaining binding	100%
